Shown are actives, neighbours in structure and some others; about 2.2% of the full set was active somewhere.
GalR3 antag: blocks the human galanin receptor 3; O60755; HEK293 GalR3-CNG cAMP membrane potential fluorescence; galR3 body fused to GalR1 C-terminus; inhibition, % at 3 µM; 0.44% of 360,000 active; AID 651719;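 active means inhibition above the screen-wide average plus 3 SD, cut at about 13% in these data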;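 further: forskolin and galanin both at EC90 stimulate the cells; cAMP rise reported by CNG channel membrane potential dye signal; 0% = forskolin plus galanin with DMSO and 100% = forskolin alone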
NR2F2 inh: blocks human COUP-TFII nuclear receptor; 0.7% of 370,000 active; P24468; AID 686940; inhibition, % at 8.6 µM; HEK293T NGFI-A luciferase reporter, luminescence;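 active means inhibition above a per-plate cutoff, mean inhibition of test wells between control levels plus 3 SD, cut at about 38% in these data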;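 further: cells cotransfected with COUP-TFII expression vector driving the NGFI-A reporter; 0% = median of COUP-TF2 test wells and 100% = reporter-only cells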
SMARCA2 act: increases SMARCA2 function in MMTV reporter cells | activation, % at 9.1 µM | MG213 cells, MMTV-luciferase reporter, dexamethasone, overnight | 1% of 370,000 active | AID 652017; in the data active means activation above about 7.8%;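 further: 0% = vehicle wells and 100% = reference activator wells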
NR2E3 ag-1: NR2E3 (human) agonism; Q9Y5X4; GST-NR2E3/biotin-RetCOR TR-FRET, 1536-well; inhibition of corepressor binding, % at 4.78 µM; 0.12% of 320,000 active;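 active means percent inhibition above the cutoff of mean plus 3 SD of all tested compounds, set per screening campaign, cut at about 20% in these data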;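 further: 0% = DMSO wells and 100% = biotin wells as full block of FRET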
Target sequence (Q9Y5X4 whole entry, looked up): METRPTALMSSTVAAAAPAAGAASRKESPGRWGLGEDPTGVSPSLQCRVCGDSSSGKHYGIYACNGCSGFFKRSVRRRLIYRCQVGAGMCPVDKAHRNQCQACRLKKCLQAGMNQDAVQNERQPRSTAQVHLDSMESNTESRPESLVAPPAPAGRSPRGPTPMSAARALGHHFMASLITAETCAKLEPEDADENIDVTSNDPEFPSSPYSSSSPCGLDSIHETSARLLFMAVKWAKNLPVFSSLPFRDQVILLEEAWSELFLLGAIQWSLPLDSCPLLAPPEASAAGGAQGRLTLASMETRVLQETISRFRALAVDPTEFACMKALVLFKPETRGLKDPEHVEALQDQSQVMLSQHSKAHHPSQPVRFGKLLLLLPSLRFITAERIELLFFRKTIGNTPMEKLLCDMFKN
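System: GST-tagged NR2E3 plus biotinylated RetCOR corepressor; Amount: 1.35 nM GST-tagged NR2E3 final; Dosing: single nominal compound dose of 4.8 µM; Schedule: 5 h incubation at 4 °C; Technique: TR-FRET with europium anti-GST and streptavidin-D2, 340 nm excitation; Controls: biotin wells as high control, 0.6% DMSO wells as low control.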
NR2E3 ag-2: agonists of human NR2E3 nuclear receptor. inhibition of corepressor binding, % at 3.98 µM. CHO-S Gal4-NCOR/VP16-NR2E3 two-hybrid, luciferase. Q9Y5X4. 0.35% of 360,000 active;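 active means inhibition above the mean of all tested compounds plus 3 SD, cut at about 70% in these data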;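 further: 0% = DMSO with NR2E3 transfected cells and 100% = cells lacking NR2E3 construct; higher means lower luciferase signal from less NR2E3 corepressor binding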
GalR3 conf: confirmation of human galanin receptor 3 antagonists; shares compounds with GalR3 antag; HEK293 GalR3 CNG cAMP biosensor, membrane potential fluorescence; galR3 fused to GalR1 carboxy tail; challenged with forskolin and galanin at EC90; inhibition, % at 3 µM; 59% of 1,600 active; AID 652245;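 active means inhibition above the primary screen's cutoff, the mean inhibition of all screened compounds plus 3 SD, cut at about 13% in these data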;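 further: 0% = forskolin plus galanin and 100% = forskolin alone with DMSO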
CNG parental: acts as nonspecific agonist in parental HEK-CNG cells; shares compounds with GalR3 antag; HEK293-CNG parental cells, cAMP membrane potential fluorescence; normalised: DMSO wells 0%, forskolin wells 100%; activation, % at 3 µM; 10% of 1,600 active; AID 652268; in the data active means activation above about 1.3%
Numbers without * were called inactive; nt = no result given.

SMILES	GalR3 antag	NR2F2 inh	SMARCA2 act	NR2E3 ag-1	NR2E3 ag-2	GalR3 conf	CNG parental
COc1ccc(-n2c(SCc3ccc([N+](=O)[O-])cc3)nnc2-c2ccccc2)cc1	57*	11	-2	2	-4	64*	0
FC(F)(F)c1cc(-c2ccccc2)nc(N2CCCCCC2)n1	15*	1	0	2	-12	3	0
CC1(C)Cc2c(c(N3CCOCC3)nc3sc(C(=O)Nc4ccc(Cl)cc4)c(N)c23)CO1	5	-14	-1	6	-13	nt	nt
Cc1ccc2nc(SCC(=O)NCc3ccc(F)cc3)nc(=O)n2c1	18*	-13	-3	0	9	3	0
Cc1ccc(-n2c(SCC(=O)Nc3ccc(S(=O)(=O)Nc4cc(C)nc(C)n4)cc3)nnc2-c2ccc(C(C)(C)C)cc2)cc1	nt	-12	-4	nt	nt	nt	nt
Cn1c(C(=O)NN)cc2cc(Oc3ccccc3)ccc21	60*	4	-3	-4	5	44*	0
C#Cc1ccc([C@@H]2C=C(C(=O)Nc3ccccc3)O[C@H](OCC)[C@H]2CCCO)cc1	nt	-49	-1	3	-14	4	0
COc1ccccc1C(=O)NC1CCCCN(Cc2cccc(F)c2)C1=O (centres undefined)	nt	-15	0	nt	nt	nt	nt
CCOC(=O)[C@]12CCCCC/C=C\1N(CCc1ccc(Cl)cc1)C(=O)[C@H]2CC(=O)NCCCOC	nt	9	-1	nt	nt	nt	nt
Cc1cc(C)cc(N(CC(=O)NC2CCC(C)CC2)S(=O)(=O)c2ccc(C(C)(C)C)cc2)c1 (centres undefined)	nt	-20	4	nt	nt	nt	nt
O=C(c1ccc([N+](=O)[O-])s1)N1CCN(c2ccccn2)CC1	-8	9	0	0	-23	nt	nt
Cc1ccc(C2C3=C(CC(C)(C)CC3=O)N=C3c4ccccc4C(=O)C32)cc1 (centres undefined)	15*	8	-4	0	-27	31*	0
CCC(=O)Nc1ccc(NC(=O)CCc2ccccc2)cn1	-4	-22	-2	-5	-10	nt	nt
CCN(CC)S(=O)(=O)c1ccc(N2CCCC2)c(NC(=O)Cc2cc(OC)c(OC)c(OC)c2)c1	19*	-14	-1	0	-14	3	0
COc1ccc(C(=O)Nc2ccccc2C(=O)NC(Cc2ccc(O)cc2)C(=O)NNC(=O)c2ccccc2)cc1 (centres undefined)	13*	-6	-3	-3	-7	6	0
CC(C)(C)C(=O)O[C@@H]1CCC[C@@]2(C(=O)N(Cc3ccccc3)c3ccccc32)[C@H]1NC(=O)CCc1ccccc1	nt	12	-3	nt	nt	nt	nt
COc1cc([N+](=O)[O-])cc(/C=N/NC(=O)c2cccnc2)c1O	54*	-1	-2	-2	-7	7	0
O=c1cc(-c2ccccc2)nc(SCCOc2ccccc2Cl)[nH]1	13*	-2	-4	-1	-29	1	1
O=C(NC1CCN(Cc2ccccc2)CC1)c1cccc(S(=O)(=O)Nc2ccc(Br)cc2)c1	-8	10	-5	-1	7	nt	nt
CCOc1ccc(-n2c(SCc3ccc([N+](=O)[O-])cc3)nnc2-c2ccccc2)cc1	70*	-2	-3	1	-13	72*	1.3*
COC(=O)[C@]12C[C@H](CC(=O)N3CCOCC3)C(=O)N(CCc3ccc(OC)c(OC)c3)C1=C[C@H](COCc1ccccc1)O[C@@H]2C	nt	-15	-6	nt	nt	nt	nt
O=C(Nc1ccncc1)c1ccc2c(c1)C(=O)N(C1CCCCC1)C2=O	46*	21	-3	-1	11	57*	-1
COc1ccc(/C=C/c2cccc[n+]2C)c(O)c1	-3	-1	-3	-4	-32	nt	nt
CC(C)(C)CC(=O)Nc1ccc(-c2nnc3n2CCCCC3)cc1	-11	13	0	1	-17	nt	nt
O=C(O)c1ccccc1C(=O)c1ccc(F)c(F)c1	17*	-22	-2	nt	-9	2	0
CCn1c2ccccc2c2cc(C3C(C#N)=C(N)Oc4n[nH]c(COC)c43)ccc21 (centres undefined)	41*	9	3	2	2	26*	0

High-throughput results as filed in PubChem BioAssay.
